Test results reported in ChEMBL document CHEMBL3297646, “Structure-activity relationship study of non-steroidal NPC1L1 ligands identified through cell-based assay using pharmacological chaperone effect as a readout” (Bioorg Med Chem, 2014).
Activity calls are given as the source filed them. No cut-off for these calls is given here.

Columns and labels:
[1] = target: T1, NPC1-like intracellular cholesterol transporter 1 (Homo sapiens) (UniProt Q9UHC9); test: Binding affinity to human GFP-tagged NPC1L1 L1072T/L1168I mutant expressed in HEK293 cells assessed as localization to plasma membrane at 30 uM after 24 hrs by fluorescence microscopic analysis; type: cell-based
T1 sequence (whole entry): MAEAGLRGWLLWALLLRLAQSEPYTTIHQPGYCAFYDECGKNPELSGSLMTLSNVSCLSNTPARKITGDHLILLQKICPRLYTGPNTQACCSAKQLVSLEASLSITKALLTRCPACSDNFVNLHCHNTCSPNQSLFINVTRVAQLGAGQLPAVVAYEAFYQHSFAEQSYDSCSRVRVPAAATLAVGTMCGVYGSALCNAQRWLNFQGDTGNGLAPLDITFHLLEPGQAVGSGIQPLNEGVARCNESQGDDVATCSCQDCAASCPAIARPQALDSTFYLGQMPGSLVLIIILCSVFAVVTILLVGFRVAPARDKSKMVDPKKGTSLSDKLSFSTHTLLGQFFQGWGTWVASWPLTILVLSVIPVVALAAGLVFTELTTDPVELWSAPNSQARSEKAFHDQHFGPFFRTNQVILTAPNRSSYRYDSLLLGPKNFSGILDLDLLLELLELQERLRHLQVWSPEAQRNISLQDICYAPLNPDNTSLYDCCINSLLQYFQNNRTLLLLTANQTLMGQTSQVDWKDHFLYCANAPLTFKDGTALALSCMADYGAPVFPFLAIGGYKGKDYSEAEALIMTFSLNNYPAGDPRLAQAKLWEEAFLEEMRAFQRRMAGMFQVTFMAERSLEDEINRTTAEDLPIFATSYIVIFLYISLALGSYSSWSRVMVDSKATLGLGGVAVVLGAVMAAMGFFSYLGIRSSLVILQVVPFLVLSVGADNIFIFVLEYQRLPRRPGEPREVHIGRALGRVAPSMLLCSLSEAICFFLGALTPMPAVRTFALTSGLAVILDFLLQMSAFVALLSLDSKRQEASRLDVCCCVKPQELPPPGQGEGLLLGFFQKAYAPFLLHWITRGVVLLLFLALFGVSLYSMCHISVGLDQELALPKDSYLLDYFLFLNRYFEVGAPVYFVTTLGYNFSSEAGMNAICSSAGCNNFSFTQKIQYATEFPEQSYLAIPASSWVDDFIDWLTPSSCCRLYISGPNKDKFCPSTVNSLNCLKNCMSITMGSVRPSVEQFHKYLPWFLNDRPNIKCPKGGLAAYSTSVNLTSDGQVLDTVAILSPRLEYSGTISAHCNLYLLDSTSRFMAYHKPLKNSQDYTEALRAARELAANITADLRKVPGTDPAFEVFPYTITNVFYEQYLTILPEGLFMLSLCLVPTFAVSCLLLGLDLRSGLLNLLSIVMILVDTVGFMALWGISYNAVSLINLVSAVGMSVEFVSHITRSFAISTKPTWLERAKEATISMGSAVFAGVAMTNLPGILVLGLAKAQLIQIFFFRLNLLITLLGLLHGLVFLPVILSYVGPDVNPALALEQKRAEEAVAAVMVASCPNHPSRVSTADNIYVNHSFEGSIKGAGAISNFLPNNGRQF
Procedure, shortened: (§1)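 HEK293 cells stably expressing EGFP-tagged NPC1L1 L1072T/L1168I were plated on poly-D-lysine-coated glass-bottomed wells (20 µg/mL in PBS) and grown 24 h. They were then exposed to compound at 10 or 30 µM (0.1% final DMSO) and fixed in 3.7% formaldehyde-PBS. Read-out was % of EGFP signal localized to the plasma membrane.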

[2] = target: T1, NPC1-like intracellular cholesterol transporter 1 (Homo sapiens); test: Binding affinity to human GFP-tagged NPC1L1 L1072T/L1168I mutant expressed in HEK293 cells assessed as localization to plasma membrane at 10 uM after 24 hrs by fluorescence microscopic analysis; type: cell-based; procedure, shortened: as §1
HEK293 = test: Cytotoxicity against HEK293 cells transfected with human GFP-tagged NPC1L1 L1072T/L1168I mutant at 30 uM; type: cell-based; settings: hek293, 30 µM
[3] = target: T1, NPC1-like intracellular cholesterol transporter 1 (Homo sapiens); test: Binding affinity to human EGFP-tagged full-length NPC1L1 L1072T/L1168I mutant expressed in HEK293 cells assessed as protein stabilization after 24 hrs by fluorescence assay; type: cell-based
Procedure, shortened: (§2)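 Steady-state levels of full-length or NTD-deleted NPC1L1 L1072T/L1168I-GFP were measured in stably expressing HEK293 cells treated with compound at 1–30 µM or vehicle. GFP fluorescence in cell lysates was normalized to total protein by bicinchoninic acid assay. Values are expressed as % of vehicle-treated cells.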

[4] = target: T1, NPC1-like intracellular cholesterol transporter 1 (Homo sapiens); test: Binding affinity to human EGFP-tagged NTD-deleted NPC1L1 L1072T/L1168I mutant expressed in HEK293 cells assessed as protein stabilization after 24 hrs by fluorescence assay; type: cell-based; procedure, shortened: as §2
[5] = target: Liver X receptor (Homo sapiens) (UniProt Q13133+P55055); test: Activation of LXR (unknown origin) expressed in HEK293 cells at 30 uM after 16 hrs by luciferase reporter gene assay; type: cell-based
[6] = target: T1, NPC1-like intracellular cholesterol transporter 1 (Homo sapiens); test: Binding affinity to human EGFP-tagged NTD-deleted NPC1L1 L1072T/L1168I mutant expressed in HEK293 cells assessed as localization to plasma membrane after 24 hrs by fluorescence microscopic analysis; type: cell-based
Procedure, shortened: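 Stable HEK293 lines expressing NTD-deleted NPC1L1 L1072T/L1168I-EGFP were grown 24 h on poly-D-lysine-coated glass-bottomed wells and treated with compound (0.1% final DMSO). Cells were fixed in 3.7% formaldehyde-PBS with Hoechst-33342 nuclear counterstain. NPC1L1-GFP localization was examined by fluorescence imaging.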

Homo sapiens = organism: Homo sapiens; test: Selectivity for human GFP-tagged NPC1L1 L1072T/L1168I mutant over LXR (unknown origin)

Row | Structure (SMILES) | Activity [1] | Activity [2] | further results
1 | CCN(C(=O)c1ccc2c(c1)c1c(c(=O)n2CCO)CCCCC1)C1CC1 | 0% |  | 
2 | CCCn1c(=O)c2c(c3cc(C(=O)N(CC)C4CC4)ccc31)CCCCC2 | 39% | 0% | 
3 | CCCCn1c(=O)c2c(c3cc(C(=O)N(CC)CC)ccc31)CCC2 | 15% | 1% | 
4 | CCN(CC)C(=O)c1ccc2c(c1)c1ccccc1c(=O)n2C | 0% |  | 
5 | CCCCN1C(=O)c2ccccc2Oc2cc(C(=O)N(CC)CC)ccc21 | 3% |  | 
6 | CCN(CC)C(=O)c1ccc2[nH]c(=O)c3ccccc3c2c1 | 0% |  | 
7 | CCCCn1c(=O)c2ccccc2c2cc(C(=O)NCc3ccccc3)ccc21 | 0% |  | 
8 | CCCCn1c(=O)c2c(c3cc(C(=O)NC(C)C)ccc31)CCCCC2 | 25% | 0% | 
9 | CCCCn1c(=O)c2c(c3cc(C(=O)N(CC)CC)ccc31)CCCCCC2 | 44% | 5% | 
10 | CCN(C(=O)c1ccc2c(c1)c1c(c(=O)n2C(C)C)CCCCC1)C1CC1 |  | 0% | Activity (HEK293): Toxic
11 | CCCCn1c(=O)c2c(c3cc(C(=O)N4CCCC4)ccc31)CCCCC2 | 33% | 1% | 
12 | CCCCn1c(=O)c2ccccc2c2cc(C(=O)N(CCC)CCC)ccc21 | 50% | 14% | 
13 | CCN(C(=O)c1ccc2[nH]c(=O)c3c(c2c1)CCCCC3)C1CC1 | 0% |  | Activity [3]: Active; Activity [4]: Active
14 | CCN(C(=O)c1ccc2c(c1)c1c(c(=O)n2CCOC)CCCCC1)C1CC1 | 0% |  | 
15 | CCN(C(=O)c1ccc2c(c1)c1c(c(=O)n2Cc2ccccc2)CCCCC1)C1CC1 | 14% | 0% | 
16 | CCCCn1c(=O)c2c(c3cc(C(=O)NC4CCCC4)ccc31)CCCCC2 | 16% | 6% | 
17 | CCN(C(=O)c1ccc2c(c1)c1c(c(=O)n2C)CCCCC1)C1CC1 | 0% |  | 
18 | CCN(CC)C(=O)c1ccc2c(c1)c1ccccc1c(=O)n2CC(=O)O | 0% |  | 
19 | CCCCn1c(=O)c2ccccc2c2cc(C(=O)NC)ccc21 | 24% | 1% | 

Row | Structure (SMILES) | Activity [1] | Activity [2] | further results
20 | CCN(CC)C(=O)c1ccc2c(c1)c1ccccc1c(=O)n2CC(=O)N(C)C | 0% |  | 
21 | CCCCn1c(=O)c2ccccc2c2cc(C(=O)N(C)C)ccc21 | 4% |  | 
22 | CCCCN1C(=O)CCc2cc(C(=O)N(CC)CC)ccc21 | 1% |  | 
23 | CCCCn1c(=O)c2c(c3cc(C(=O)N(C)C)ccc31)CCCCC2 | 2% |  | 
24 | CCN(C(=O)c1ccc2c(c1)c1c(c(=O)n2CC)CCCCC1)C1CC1 | 7% |  | Activity [3]: Active; Activity [4]: Active
25 | CCCCn1c(=O)c2c(c3cc(C(N)=O)ccc31)CCCCC2 | 0% |  | 
26 | CCCCn1c(=O)c2c(c3cc(C(=O)NCC)ccc31)CCCCC2 | 28% | 0% | 
27 | CCCCn1c(=O)c2ccccc2c2cc(C(=O)N(CC)CC)ccc21 | 45% | 1% | 
28 | CCCCNC(=O)c1ccc2c(c1)c1c(c(=O)n2CCCC)CCCCC1 | 18% | 0% | 
29 | CCN(CC)C(=O)c1ccc2c(c1)c1ccccc1c(=O)n2CCCC(=O)O | 0% |  | 
30 | CCCCn1c(=O)c2ccccc2c2cc(C(=O)NC(C)C)ccc21 | 49% | 0% | 
31 | CCN(CC)C(=O)c1ccc2c(c1)c1ccccc1c(=O)n2CCCC(=O)N(C)C | 0% |  | 
32 | CCCCn1c(=O)c2ccccc2c2cc(C(=O)N3CCOCC3)ccc21 | 0% |  | 
33 | CCN(CC)C(=O)c1ccc2c(c1)c1ccccc1c(=O)n2Cc1ccccc1 | 0% |  | 
34 | CCN(CC)C(=O)c1ccc2c(c1)c1ccccc1c(=O)n2Cc1ccc(OC)cc1 | 18% | 0% | 
35 | CCCC(=O)N1CC2=C(CCCC2)c2cc(C(=O)N(CC)CC)ccc21 | 1% |  | 
36 | CCCCn1c(=O)c2c(c3cc(C(=O)Nc4ccccc4)ccc31)CCCCC2 | 0% |  | 
37 | CCN(CC)C(=O)c1ccc2c(c1)c1ccccc1c(=O)n2CC | 4% |  | 
38 | CCCCn1c(=O)c2c(c3cc(C(=O)NC)ccc31)CCCCC2 | 23% | 0% | 

Continued, in another order:

Row | Activity [1] | Activity [2] | Structure (SMILES) | further results
39 | 42% | 2% | CCCCn1c(=O)c2c(c3cc(C(=O)N(CC)CC)ccc31)CCCC2 | 
40 | 47% | 0% | CCCCn1c(=O)c2ccccc2c2cc(C(=O)N3CCCCC3)ccc21 | 
41 |  | 1% | CCCCCCn1c(=O)c2c(c3cc(C(=O)N(CC)C4CC4)ccc31)CCCCC2 | Activity (HEK293): Toxic
42 | 49% | 3% | CCCCn1c(=O)c2c(c3cc(C(=O)NC4CC4)ccc31)CCCCC2 | 
43 | 35% | 3% | CCCCCn1c(=O)c2c(c3cc(C(=O)N(CC)C4CC4)ccc31)CCCCC2 | 
44 | 0% |  | CCCCn1c(=O)c2ccccc2c2cc(C(=O)N(CCO)CCO)ccc21 | 
45 | 21% | 1% | CCCCn1c(=O)c2c(c3cc(C(=O)N(C)C4CC4)ccc31)CCCCC2 | 
46 | 0% |  | CCCCn1c(=O)c2ccccc2c2cc(C(=O)NC3CCCC3)ccc21 | 
47 | 36% | 0% | CCCCn1c(=O)c2c(c3cc(C(=O)NCCC)ccc31)CCCCC2 | 
48 | 0% |  | CCCCn1c(=O)c2ccccc2c2cc(C(N)=O)ccc21 | 
49 | 42% | 14% | CCCCn1c(=O)c2c(c3cc(C(=O)N(CC)CC)ccc31)CCCCC2 | 
50 | 0% |  | CCCCn1c(=O)c2c(c3cc(C(=O)NCCO)ccc31)CCCCC2 | 
51 |  | 18% | CCCCN(CCCC)C(=O)c1ccc2c(c1)c1ccccc1c(=O)n2CCCC | Activity (HEK293): Toxic
52 | 11% | 3% | CCCCn1c(=O)c2ccccc2c2cc(C(=O)NC3CCCCC3)ccc21 | 
53 | 1% |  | CCCCn1c(=O)c2c(c3cc(C(=O)NC(C)(C)C)ccc31)CCCCC2 | 
54 | 45% | 8% | CCCCn1c(=O)c2c(c3cc(C(=O)N(CC)C4CC4)ccc31)CCCCC2 | Activity [5]: inactive; Activity [6]: Active; Activity [3]: Active; Activity [4]: Active; Selectivity ratio (Homo sapiens): 2
55 | 5% | 2% | CCCCn1c(=O)c2c(c3cc(C(=O)NC4CCCCC4)ccc31)CCCCC2 | 
56 | 55% | 14% | CCCCn1c(=O)c2ccccc2c2cc(C(=O)NC3CC3)ccc21 | 
57 | 41% | 11% | CCCCn1c(=O)c2ccccc2c2cc(C(=O)NC(C)(C)C)ccc21 | 
